Mdm2-MdmX inh – human Mdm2/MdmX binding inhibition; O15151+Q00987; SaOS-2 split-luciferase Mdm2/MdmX complementation, luminescence; inhibition, % at 8 µM; hit rate 3% among 330,000;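 active = inhibition of at least 50% at 8 µM in the primary screen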
Target sequence (O15151 whole entry, looked up): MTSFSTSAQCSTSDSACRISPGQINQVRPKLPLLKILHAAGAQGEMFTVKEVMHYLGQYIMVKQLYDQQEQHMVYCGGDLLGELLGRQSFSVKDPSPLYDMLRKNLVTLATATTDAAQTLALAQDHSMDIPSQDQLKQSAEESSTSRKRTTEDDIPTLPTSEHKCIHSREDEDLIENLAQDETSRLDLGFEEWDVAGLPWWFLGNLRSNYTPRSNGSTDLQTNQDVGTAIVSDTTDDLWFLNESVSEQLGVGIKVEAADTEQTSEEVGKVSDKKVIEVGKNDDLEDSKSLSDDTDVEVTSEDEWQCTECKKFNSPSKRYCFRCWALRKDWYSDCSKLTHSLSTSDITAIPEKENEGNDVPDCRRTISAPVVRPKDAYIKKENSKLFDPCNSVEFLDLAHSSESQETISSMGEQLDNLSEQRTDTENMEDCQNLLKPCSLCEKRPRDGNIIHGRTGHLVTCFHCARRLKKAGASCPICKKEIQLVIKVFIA
Target sequence (Q00987 whole entry, looked up): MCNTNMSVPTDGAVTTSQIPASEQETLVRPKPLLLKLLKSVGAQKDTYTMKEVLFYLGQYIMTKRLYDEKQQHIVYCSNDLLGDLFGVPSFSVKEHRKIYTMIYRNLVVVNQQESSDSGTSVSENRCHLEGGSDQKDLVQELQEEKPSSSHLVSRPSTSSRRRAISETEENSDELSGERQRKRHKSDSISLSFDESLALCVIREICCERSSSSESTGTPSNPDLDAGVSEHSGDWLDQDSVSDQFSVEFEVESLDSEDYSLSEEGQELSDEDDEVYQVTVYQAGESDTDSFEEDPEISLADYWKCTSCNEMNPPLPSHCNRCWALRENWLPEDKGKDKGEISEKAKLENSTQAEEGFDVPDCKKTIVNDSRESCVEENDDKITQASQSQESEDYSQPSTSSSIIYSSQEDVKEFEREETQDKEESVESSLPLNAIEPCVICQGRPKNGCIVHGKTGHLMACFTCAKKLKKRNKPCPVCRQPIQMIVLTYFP
Beta apoptosis – blocks beta cell apoptosis. INS-1E cytokine-induced death, ATP luminescence, 48 h; percent of positive-control rescue, neutral wells zero. protection from apoptosis, % (no concentration beside the values). hit rate 0.8% among 300,000;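 active = Every replicate reaches about 75%, or at least half do and their mean reaches it too, limit read from the data; inconclusive = At least half of replicates reach the limit but their mean does not; inactive = Under half of replicates reach the limit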;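 also: higher means more ATP so stronger rescue from cytokine killing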
SKKanGAS inh – inhibitors of SKKanGAS S. pyogenes growth in kanamycin (SK-promoter or general growth effect); BacTiter-Glo, 6 h; inhibition, % at 7.5 µM; hit rate 1.3% among 300,000; AID 1662;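 active = mean replicate score, as percent of positive control median, at least 50; inconclusive = mean below 50 but one replicate at or above 50; inactive = mean and every replicate below 50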;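 also: strain carries kanamycin resistance gene driven by streptokinase promoter and grows in 40 µg/ml kanamycin; loss of luminescence reflects streptokinase promoter inhibition or plain growth inhibition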
Lmaj promast – inhibitors of Leishmania major promastigote growth | Leishmania major promastigotes, resazurin fluorescence viability | inhibition, % at 10 µM | hit rate 9% among 200,000; in the data active = inhibition above about 50%;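 also: promastigotes grown with compound for 44 hours at 28 °C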
T cruzi inh – T. cruzi replication inhibition. inhibition, % (test concentration not listed). hit rate 1.4% among 300,000. AID 1885. T. cruzi beta-gal in NIH3T3, luminescence, 90 h;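 active = mean inhibition across valid replicates above about 55%, limit read from the data; inconclusive = mean below that limit but half or more replicates reach it; inactive = mean below it, under half of replicates reach it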;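 also: signal also drops with host cell toxicity which is not excluded here; higher percent means less beta-gal luminescence so fewer parasites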
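System: NIH/3T3 fibroblasts plus reporter T. cruzi. Medium: DMEM plus 2% FBS. Probe or stimulus: 5000 reporter trypomastigotes per well. Compound: single 50 nL compound addition per well in DMSO. Incubation: co-culture of at least 90 h after 3 h attachment. Detection: GalScreen β-gal luminescence, detergent lysis, 60 min. Evaluation: parasite load inhibition, %.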
CSC inhib – blocks cancer stem cells; cancer stem cell-like cells viability, luminescence; inhibition, % at 7.5 µM; hit rate 1.1% among 300,000; AID 2717; in the data active = inhibition above about 75%; inconclusive = no clear call, values can overlap the other calls; tested in HMLE shEcad cells
Large screens that a line does not name were inactive. Most compounds without a hit are left out; they make up all but 9.4% or so of the library.

CCn1c(O)c(/C=N/N=C/c2ccccc2)c2ccc(C3=NNC(=O)CC3)cc21	SKKanGAS inh 52, Lmaj promast 89 (no result: CSC inhib)
CC(C)Cc1cc(C(=O)N2CCCC(CO)(Cc3ccc(F)cc3F)C2)n[nH]1 (stereo unspecified)	none (no result: Lmaj promast)
O=Cc1cccn1-c1sc2c(c1C(=O)O)CCCC2	none
CC(=O)O/N=C1\C(=O)N(Cc2ccc(C)cc2)c2ccccc21	none (no result: Beta apoptosis, SKKanGAS inh, T cruzi inh, CSC inhib)
O=C(c1ccc(Cl)cc1)N1CCC(c2nc(-c3cccs3)no2)CC1	Lmaj promast 87
Cc1ccc(C)c(N2CN(Cc3cccnc3)CNC2=S)c1	T cruzi inh 61 (no result: Beta apoptosis, CSC inhib)
CNC(=O)C(=O)NCC1OCCN1S(=O)(=O)c1ccc([N+](=O)[O-])cc1 (stereo unspecified)	none (no result: Beta apoptosis)
CCCCNc1c(-c2ccc(SC(C)CC)c(OC)c2)nc2ccc(C)cn12 (stereo unspecified)	SKKanGAS inh 72, CSC inhib 123 (no result: Lmaj promast)
CCOc1ccc(Cl)cc1CN1CCOCC1	none
CCC(C)(C)NC(=O)C(C(C)C)N(CC1CCCO1)C(=O)CNS(=O)(=O)c1ccccc1 (stereo unspecified)	none (no result: Lmaj promast)
Cc1cc(/C=C2\SC(=S)NC2=O)c(C)n1-c1ccccc1	none (no result: Beta apoptosis, Lmaj promast)
OC(COC(c1ccc(Cl)cc1)c1ccc(Cl)cc1)CN1CCN(c2ccccn2)CC1 (stereo unspecified)	SKKanGAS inh inconclusive, Lmaj promast 71
Cc1ccc(NC2=NCC(Cc3ccc(Br)cc3)S2)cc1 (stereo unspecified)	SKKanGAS inh 85, CSC inhib 89
CC(=O)Nc1ccc(SC[C@H](C)CN2CC[C@H](C(C)(C)C)CCC2=O)cc1	CSC inhib 102 (no result: SKKanGAS inh, Lmaj promast, T cruzi inh)
CC1(C)C2CCC1(CS(=O)(=O)Nc1ccc(S(=O)(=O)NC3CCCCC3)cc1)C(=O)C2 (stereo unspecified)	none
COc1ccc(C[C@H]2CN3C(=NC[C@@H]3C(C)C)N2CCNC(=O)CCC2CCCCC2)cc1	none
CC12CCC(C(=O)N(CC3CO3)C1=O)C2(C)C (stereo unspecified)	none
Cc1cc(C)n(C(=O)c2ccc([N+](=O)[O-])c(Cl)c2)n1	Lmaj promast 92
COc1ccccc1CCC(=O)Nc1ccc2c(c1)CN(Cc1ccc(C)o1)CC2	none (no result: Lmaj promast)
CCN1C/C(=C/c2cccc([N+](=O)[O-])c2)C(=O)/C(=C/c2cccc([N+](=O)[O-])c2)C1	Beta apoptosis 98, Lmaj promast 100, CSC inhib 85 (no result: Mdm2-MdmX inh, SKKanGAS inh, T cruzi inh)
COc1ccc(S(=O)(=O)NCC(=O)N(CC(=O)NCc2ccco2)C2CCCC2)cc1	none (no result: Lmaj promast)
CCOc1cc(/C=N/Nc2nc(-c3cccc(S(=O)(=O)N4CCCC4)c3)cs2)ccc1O	Lmaj promast 92.6
COc1ccc(NC(=S)NC2CC3CCC(C2)N3Cc2ccco2)cc1 (stereo unspecified)	none
COCCNc1nc(-c2cc(-c3ccc(Cl)cc3)on2)cc(C(C)C)n1	none (no result: Lmaj promast)
COCCSc1nc2c(c(=O)[nH]c(=O)n2C)n1CCCc1ccccc1	none (no result: Lmaj promast)
COc1cccc(N2CCN(C(=O)c3ccc(-c4ccccc4)cc3)CC2)c1	none (no result: Lmaj promast)
COc1ccc(CN2CCCC(C(=O)c3ccc4c(c3)OCO4)C2)c(F)c1 (stereo unspecified)	none (no result: Lmaj promast)
Clc1ccc(C[n+]2cc(-c3ccccc3)n3c2CCCCC3)c(Cl)c1	Lmaj promast 100, T cruzi inh 55
Cc1cccc(C)c1OCCNC(=O)C(=O)NCc1ccco1	none
Clc1ccc(C[n+]2cc(-c3ccccc3)n3c2CCC3)cc1Cl	Lmaj promast 99, T cruzi inh 59
CC1=C(C(=O)O)N2C(=O)C(NC(=O)c3nn(C)cc3[N+](=O)[O-])C2SC1 (stereo unspecified)	none
COc1ccc(C(=O)NC(=S)NNC(=O)c2ccc(NC(=O)C(C)C)cc2)cc1	SKKanGAS inh 57, Lmaj promast 71
COc1ccc(Nc2cc(C)nc3ccccc23)cc1	Lmaj promast 86 (no result: SKKanGAS inh, CSC inhib)
Cc1[nH][nH]c(=O)c1C(c1ccc(-c2ccc(Cl)cc2Cl)o1)c1c(C)[nH][nH]c1=O	Lmaj promast 100 (no result: Mdm2-MdmX inh, Beta apoptosis, SKKanGAS inh, T cruzi inh, CSC inhib)
CCOC(=O)c1c(NC(=O)/C=C\C(=O)O)sc(C)c1-c1ccccc1	none
CC(COc1ccccc1)N1CCC(CO)(Cc2ccccc2)CC1 (stereo unspecified)	Lmaj promast 60
Cc1ccc2cc(C(c3nnnn3Cc3ccccc3)N3CCN(c4ccccc4)CC3)c(=O)[nH]c2c1 (stereo unspecified)	Lmaj promast 93
N#C/C(=N\Nc1ccc(F)cc1)C(=N)N1CCCCC1	Lmaj promast 78
O=C(NCC(c1ccco1)N1CCCC1)c1ccccc1Sc1ccc(C(F)(F)F)cc1[N+](=O)[O-] (stereo unspecified)	T cruzi inh 56 (no result: Lmaj promast)
O=C(CN(C1CC1)S(=O)(=O)c1ccc(S(=O)(=O)N2CCCCCC2)cc1)Nc1ccccc1	none
CCN(CC)S(=O)(=O)c1ccc(OC)c(NC(=O)CSc2ccccc2)c1	Lmaj promast 99
CCOc1ccc(N(C)S(=O)(=O)c2ccc(C)c(C(=O)OCC(=O)c3c[nH]c4ccccc34)c2)cc1	Beta apoptosis 75.0
COc1ccc(S(=O)(=O)N2CCOCC2)cc1NC(=O)CSc1ccccc1	none (no result: Lmaj promast)
CCOC(=O)c1csc(NC(=O)Nc2cccc(Cl)c2)n1	Lmaj promast 87.5
Cc1cc(NC(=O)C2CC(=O)N(c3ccc(F)cc3)C2)no1 (stereo unspecified)	none (no result: Lmaj promast)
CC(C)CC(=O)NC(=S)NNC(=O)c1ccc([N+](=O)[O-])cc1	none
CCOC(=O)c1ccc(NC(=S)N(CCCN2CCCC(C)C2)Cc2cccs2)cc1 (stereo unspecified)	Lmaj promast 97
O=C(COc1ccc(Cl)cc1Cl)NNC(=S)NCc1ccco1	none
CCCCCCCCc1nnc(N)s1	none (no result: Lmaj promast)
COCCNC(=O)c1ccc(NS(=O)(=O)c2ccc3[nH]c(=O)[nH]c3c2)cc1	none (no result: Lmaj promast)
Cn1nc([N+](=O)[O-])nc1Oc1ccccc1C(=O)N1CCOCC1	T cruzi inh 93
O=C1CC(/C=C/c2ccc(Cl)cc2)=Nc2ccccc2N1	Lmaj promast 80.9
Cc1cccc(N2CCN(C(=O)Cn3ccc4ccccc4c3=O)CC2)c1C	Lmaj promast 91
c1ccc(-c2c(-c3ccccc3)n(Cc3ccco3)c3ncnc(NCCCn4ccnc4)c23)cc1	Lmaj promast 100, CSC inhib 133
CCOc1ccc(OCCNC(=O)c2ccc3c(c2)nnn3CC)cc1	none (no result: SKKanGAS inh, Lmaj promast, T cruzi inh)
Fc1ccccc1Nc1nc(-c2ccncc2)nc2ccccc12	Lmaj promast 96, T cruzi inh 55
Cc1ccc(SCC(=O)Nc2ccc(N3CCN(C)CC3)c(F)c2)c(C)c1	Lmaj promast 100
CCOC(=O)c1c(C)oc2ccc(NS(=O)(=O)c3ccc4c5c(cccc35)C(=O)N4)cc12	Lmaj promast 91
CC(=O)NC(=S)Nc1ccc(NC(=S)NC(=O)c2cccs2)cc1	SKKanGAS inh inconclusive (no result: Lmaj promast)
O=C(COC(=O)Cc1ccccc1F)Nc1ccc(F)cc1F	none
O=C(NCC(c1cccs1)N1CCOCC1)c1ccc(Cl)cc1 (stereo unspecified)	none (no result: Lmaj promast)
Cc1ccc(-c2cc3nc(-c4ccccc4)cc(N4CCC5(CC4)OCCO5)n3n2)cc1	Lmaj promast 56
COc1ccc(C2=NN(C(=O)CSc3ncccn3)C(c3ccc(C)cc3)C2)cc1 (stereo unspecified)	none
CCC(=O)Nc1ccc(C(=O)COC(=O)Cc2ccsc2)cc1	none (no result: SKKanGAS inh, Lmaj promast, T cruzi inh, CSC inhib)

Screening data: PubChem BioAssay, several laboratories
